Results on seven compounds are retold here after publication PMC9468506 (Current Research in Food Science, 2022).

In brackets after ≈: the same amount, converted by molar mass. Like-named read-outs stand apart in the source and are kept apart here.

One experiment relates to anti-PBZ mAb. As to the kind of experiment: TRFMs-LFIA competitive lateral flow immunoassay with anti-PBZ mAb immunoprobe. As to conditions: for IC50: TRFMs-LFIA, coating antigen PBZ-2-BSA, optimal conditions; for CR: cross reactivity = IC50 (PBZ)/IC50 (structural analogue) x 100. The format is binding, mouse. The gist of the method:
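Anti-analyte mAb coupled by EDC/NHS to carboxylated time-resolved fluorescent microspheres, activated in MES pH 6.0. Nitrocellulose strip has a T line of coating antigen (2 mg/mL) and a C line of goat anti-mouse IgG (0.16 mg/mL). Probe (7.5 μg/mL stock) and 100 μL standard are premixed 3 min, then the strip is dipped 3 min. The T/C fluorescence ratio gives B/B0 against log concentration. IC50 is taken at 50% B/B0, and CR = IC50 (analyte)/IC50 (analogue) × 100.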

In another experiment the test system is anti-PBZ pAb. As to conditions: TRFIA, water and soil, ref Liu et al. (2016); cited from earlier work.
Experiment [1] has as its system anti-PBZ antibody (mAb or pAb). As to conditions: icELISA, cited from earlier work.

In the experiment with anti-PBZ mAb, Diniconazole showed an IC50 of over 10 µg/mL and a CR of under 0.1%.
`CC(C)(C)C(=O)C(Oc1ccc(Cl)cc1)n1cncn1` (stereo not drawn) [Triadimefon]: in the experiment on anti-PBZ mAb, the IC50 is 0.44371 µg/mL (≈ 1.51 µM) and the CR was 2.10%.
Take `CCCCC(O)(Cn1cncn1)c1ccc(Cl)cc1Cl` (stereo not drawn) [Hexaconazole]: in the experiment on anti-PBZ mAb, the half-inhibitory concentration (IC50) is over 10 µg/mL and the CR is on record as under 0.1%.
For `CC(C)(C)C(O)C(Oc1ccc(Cl)cc1)n1cncn1` (stereo not drawn) [Triadimenol], in the experiment on anti-PBZ mAb, the concentration for half-maximal inhibition (IC50) worked out at 0.92421 µg/mL (≈ 3.12 µM) and the CR is recorded as 1.01%.
Taken in the same sequence, the figures for `CC(C)(C)C(O)/C(=C\c1ccc(Cl)cc1)n1cncn1` (stereo not drawn) [Uniconazole] were 3.81516 µg/mL (≈ 13.1 µM) and 0.25%.
For the compound `CC(C)(C)C(O)(CCc1ccc(Cl)cc1)Cn1cncn1` (stereo not drawn) [Tebuconazole], in the experiment on anti-PBZ mAb, the IC50 was over 10 µg/mL and the CR is under 0.1%.
As for `CC(C)(C)[C@@H](O)[C@@H](Cc1ccc(Cl)cc1)n1cncn1` [Paclobutrazol], the IC50 was 0.00109 µg/mL (≈ 0.00371 µM) in the experiment with anti-PBZ pAb; 0.0116 µg/mL (≈ 0.0395 µM) in experiment [1] (mAb, soil, ref Jin (2019)); 0.0087 µg/mL (≈ 0.0296 µM) in experiment [1] (mAb, wheat, ref Cao et al. (2014)); 0.01326 µg/mL (≈ 0.0451 µM) in experiment [1] (pAb, fruits, ref Ouyang et al. (2020)); 0.02135 µg/mL (≈ 0.0727 µM) in experiment [1] (pAb, water and soil, ref Wang (2016)). The same compound registered a CR in the experiment with anti-PBZ mAb of 100%.
